Shown are actives, neighbours in structure and some others; about 4.7% of the full set was active somewhere.
ADAM17 inh: ADAM17 inhibitors, primary screen, biochemical, QFRET; inhibition, % at 6.95 µM; 370,000 tested, 0.83% active; Disintegrin and metalloproteinase domain-containing protein 17 (Homo sapiens), P78536; recombinant ADAM17, EDANS/DABCYL FRET peptide cleavage;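 active = inhibition above the mean of compounds lying between control limits plus 3 SD, set per campaign, cut at about 8.5% in these data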
Target sequence (P78536 215-824 limits assumed): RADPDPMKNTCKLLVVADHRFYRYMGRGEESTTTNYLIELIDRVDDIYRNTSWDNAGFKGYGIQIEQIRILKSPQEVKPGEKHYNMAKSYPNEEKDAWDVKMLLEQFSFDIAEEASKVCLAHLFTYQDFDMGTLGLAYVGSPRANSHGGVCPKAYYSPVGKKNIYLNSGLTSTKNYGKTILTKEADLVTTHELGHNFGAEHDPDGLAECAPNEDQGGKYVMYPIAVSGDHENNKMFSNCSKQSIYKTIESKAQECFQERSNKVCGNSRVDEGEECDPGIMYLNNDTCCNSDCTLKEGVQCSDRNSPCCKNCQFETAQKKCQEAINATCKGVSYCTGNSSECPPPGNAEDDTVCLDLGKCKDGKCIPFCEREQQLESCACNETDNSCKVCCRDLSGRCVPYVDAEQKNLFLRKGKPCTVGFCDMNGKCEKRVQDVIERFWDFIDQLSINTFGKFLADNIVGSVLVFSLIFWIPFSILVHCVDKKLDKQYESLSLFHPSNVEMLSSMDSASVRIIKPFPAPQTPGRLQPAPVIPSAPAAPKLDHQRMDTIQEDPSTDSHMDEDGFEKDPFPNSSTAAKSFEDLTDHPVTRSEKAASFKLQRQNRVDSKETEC
MPTP inh: mitochondrial permeability transition pore inhibitors, primary screen, biochemical, isolated mouse mitochondria, absorbance; Ca2+ swelling absorbance, 30 min; AID 602449, 2012; 360,000 tested, 1.4% active; inhibition, % at 10 µM;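 active = inhibition of 50% or more, scaled per plate between neutral and stimulator controls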
ADAM10 inh: human ADAM10 inhibitors, primary screen, biochemical, QFRET, HTS | recombinant ADAM10, EDANS/DABCYL FRET peptide cleavage, 3 h | 370,000 tested, 0.62% active | inhibition, % at 7 µM | Disintegrin and metalloproteinase domain-containing protein 10 (Homo sapiens), O14672;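 active = inhibition above a per-campaign cutoff equal to the mean of compounds falling between control-based bounds plus 3 SD, cut at about 20% in these data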
MT1-MMP act inh: blockers of MT1-MMP proenzyme processing, primary screen, HT1080 RFP-PRO-GFP cells, GFP/RFP fluorescence; Matrix metalloproteinase-14 (Homo sapiens), P50281; GFP/RFP ratio fluorescence, overnight; percent of plate control window, DMSO zero; GFP/RFP ratio change, % at 20 µM; 360,000 tested, 0.061% active; AID 651647, 2012;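 active = GFP/RFP ratio change of at least 30% with cell ATP level not reduced by more than half and red fluorescence within 50% of control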
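Assay system: HT1080 cells carrying an RFP-PRO-GFP reporter | Dosing: Single dose of 20 µM compound, 1% DMSO final | Incubation: Cells overnight before dosing, compound overnight, 37 °C, 5% CO2 | Evaluation: GFP/RFP fluorescence ratio | Control set: DMSO and RFP-L50D-GFP cell wells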
NR3A LBD binder: binders of NR3A ligand-binding domain, primary screen, biophysical, differential scanning fluorimetry, uHTS; 340,000 tested, 2.5% active; Tm shift relative to glycine control, % at 25 µM; NR3A LBD differential scanning fluorimetry, Tm shift; 0% = protein alone, 100% = glycine-bound protein; AID 1259313, 2017; Glutamate receptor ionotropic, NMDA 3A (GRIN3A) ligand-binding domain;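 active = melting temperature shift of at least 10% of the positive control shift, at one fixed dose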
SKN-1 inh: suppressors of acrylamide-induced Pgst-4::GFP reporter in worms, primary screen, SKN-1 inhibitor project, whole organism, uHTS, GFP/RFP fluorescence ratio, strain VP596; inhibition, % at 21.8 µM; 360,000 tested, 0.49% active; C. elegans VP596 Pgst-4::GFP/RFP ratio, 24 h;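 active = interference check ratio from 0.5 to 1.5 plus GFP to RFP signal ratio inhibition reaching or exceeding a fixed threshold, cut at about 30% in these data, passing the limit was not always enough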
Numbers stand for hits; n = inactive; x = no result given.

SMILES	ADAM17 inh	MPTP inh	ADAM10 inh	MT1-MMP act inh	NR3A LBD binder	SKN-1 inh
CC(=O)Nc1ccc2c(c1)CCc1ccccc1-2	n	n	n	n	10	n
Cc1cccc(Nc2nc(N)c([N+](=O)[O-])c(N3CC(C)OC(C)C3)n2)c1 (centres undefined)	n	n	n	n	n	n
Cc1ccc(NC(=O)c2c(C)noc2-c2snnc2C)cc1	n	n	n	n	12	n
c1ccc(-c2cc(-c3ccncc3)nc3ccc4ccccc4c23)cc1	n	n	n	n	21.6	n
CCOc1ccc(Br)cc1C(=O)Nc1ccc(C(=O)NCC(C)C)cc1	n	n	n	n	13	n
COc1cccc(C(=O)Nc2ccc3ccccc3c2)c1	n	n	n	n	30.4	n
CCN(CC)C(=O)c1n[nH]c(=O)c2ccccc12	n	n	n	n	n	n
COCCn1c(=NC(=O)c2cc(-c3cccs3)nc3ccccc23)sc2cc(S(N)(=O)=O)ccc21	n	n	n	n	28.2	n
CC(=NNC(=S)Nc1cccc(Cl)c1)c1ccccn1	n	n	n	n	n	39
CCCCC(=O)Nc1ccc(C(=O)Nc2ccc(S(=O)(=O)N3CCCC3)cc2)cc1	n	n	n	n	31	n
COc1cccc(NC(=O)NNC(=O)c2ccc3c(c2)NC(=O)C(C)(C)O3)c1	n	n	n	n	n	39.6
Cc1cc(NC(=O)CSc2nnc(-c3ccccc3)n2Cc2ccco2)no1	n	n	n	n	n	n
NS(=O)(=O)c1ccc(NC(=O)Nc2cccc(Cl)c2)cc1	n	n	n	n	33.1	n
CC(=O)Nc1ccc(C=NNc2ccc([N+](=O)[O-])cn2)cc1	n	n	n	n	24	n
NC(=S)NC1CCS(=O)(=O)C1 (centres undefined)	n	n	n	n	n	n
O=S1(=O)c2c(Oc3cccc4ccccc34)cccc2OC(COCc2ccccc2)CN1C1CCCC1 (centres undefined)	n	n	n	n	18	n
COc1ccc(NC(=O)COC(=O)C2CCC2)cc1Cl	n	n	n	n	18	n
COCCn1c(C)cc(C2=NNC(=Nc3ccc(Cl)cc3Cl)SC2)c1C	n	n	n	n	n	n
CCOc1cc(/C=N/NC(=O)c2cc3c(ccc4ccccc43)o2)ccc1O	n	n	n	n	28.3	n
O=[N+]([O-])c1ccc(CNc2ccc(Cl)cc2)s1	n	n	n	n	n	n
CC1CCc2c(sc(NC(=O)Cn3nc(C(F)(F)F)c4c3CCCCC4)c2C#N)C1 (centres undefined)	n	n	n	n	16	n
Cc1cc2nc(CO)[nH]c2cc1C	n	n	n	n	15	n
C=CCSc1ncc(-c2ccccc2)cn1	n	n	n	n	n	73.0
O=C(Nc1cc(-c2ccccc2)cs1)c1ccco1	n	n	n	n	12.3	n
O=C(N/N=C\c1cccnc1)c1ccc(Br)s1	n	n	n	n	n	n
SMILES	ADAM17 inh	MPTP inh	ADAM10 inh	MT1-MMP act inh	NR3A LBD binder	SKN-1 inh
CC(C)(CO)NCc1ccc(Br)cc1	n	n	n	n	n	n
CCNCc1cc(Cl)c(OCc2ccccc2)c(OCC)c1	n	n	n	n	n	n
Cc1cccc(-c2noc(CCC(=O)Nc3ccccc3)n2)c1	n	n	n	n	n	n
O=C(NCC1CCCO1)c1cc(-c2ccccc2F)no1 (centres undefined)	n	n	n	n	n	n
CSc1nc2c(=S)[nH]c(=S)[nH]c2s1	n	n	n	n	x	n
Cc1cccc(C)c1OCC(O)CN(Cc1ccccc1O)C1CCCCC1 (centres undefined)	n	n	n	n	n	37
O=C(NCC1CCCO1)c1onc(CSc2cccc(Cl)c2)c1C(=O)O (centres undefined)	n	n	n	n	n	n
COc1ccc(/C=N/Nc2nc(Nc3ccccc3)nc(N3CCCC3)n2)cc1[N+](=O)[O-]	n	n	n	n	26	n
O=C(Nc1cccc(Cl)c1)Nc1ccc2nccnc2c1	n	n	n	n	35.4	n
Clc1ccc2nc(-c3ccncc3)cc(-c3ccccc3)c2c1	n	n	n	n	24.2	n
COc1ccc(C2Nc3ccc4ccccc4c3-c3c2c(=O)oc2ccccc32)cc1 (centres undefined)	n	n	n	n	x	n
O=S(=O)(NCC1CCCO1)c1ccccc1 (centres undefined)	n	n	n	n	n	n
C#CCN(C[C@@H]1[C@@H](OC(=O)NC2CCCC2)[C@@H](OC(=O)NC2CCCC2)Cn2c(=O)ccc(=O)n21)S(=O)(=O)c1ccc(C)cc1	n	n	n	n	x	n
CN(C(=O)Nc1cnccc1C(F)(F)F)C1CCCCC1	n	n	n	n	n	n
Cc1nn(-c2ccccc2)c(C)c1/C=N/NC(=O)c1cc(-c2ccc(Cl)s2)[nH]n1	n	n	n	x	12	n
CN1C(=O)c2cc(NC(=O)Nc3ccccc3)ccc2OC[C@H]2O[C@@H](CC(=O)Nc3cc(F)ccc3F)CC[C@@H]21	n	x	n	x	x	x
COc1ccc(-c2noc(-c3ccccc3C(=O)Nc3cccnc3)n2)cc1	n	n	n	n	n	n
O=C(Nc1ccc(F)cc1F)c1ccc(S(=O)(=O)N2CCCCC2)cc1	n	n	n	n	n	n
CC1=NNC(=O)C1CC(=O)N/N=C/c1ccc(C)o1 (centres undefined)	n	n	n	n	18	n
Cc1nc2ccccn2c1C(=O)/C=C/c1ccc(F)cc1	n	n	n	n	13	n
O=C(O)c1cc(NN=Nc2cccc(S(=O)(=O)O)c2)cc([N+](=O)[O-])c1	n	n	n	n	10.0	n
COc1cc(NS(=O)(=O)c2ccc(NC(=S)NC(=O)c3sc4cc(F)ccc4c3Cl)cc2)nc(OC)n1	n	n	n	n	17.1	n
O=C(c1ccc(COc2ccccc2Cl)o1)N1CCN(c2ccccc2)CC1	n	n	n	n	n	n
Cc1sc2ncnc(N3CCC(C(=O)Nc4ccc(Cl)c(Cl)c4)CC3)c2c1C	n	n	n	n	11	n
COc1ccccc1OCCC(=O)OCCN1C(=O)c2ccccc2C1=O	n	n	n	n	n	n
C#CCOCCOCCOCCNc1nc(N2CCN(C(=O)CCCCCCCCCCNC(=O)[C@@H](CCC(=O)O)n3cc(CCCCCN)nn3)CC2)nc(N2CCN(C(=O)CCCCCCCCCCNC(=O)[C@H](CCCCN)n3cc(C[C@@H](C)CC)nn3)CC2)n1	x	n	x	n	n	n
COc1ccc(CCNc2ccc(C)cc2)cc1	n	n	n	n	n	n

Compound activity as filed in PubChem.
